# Legend:
# Assay type in all cases: functional
# OVCAR-8 = test: Growth inhibition of human OVCAR8 cells at 10 uM relative to control; settings: read-out: GI
# Procedure, shortened: (§1)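 Each cell line in a 60-line human tumour panel exposed to one 10 μM concentration. Growth inhibition percentage computed as 100 minus the percentage activity relative to control.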
# OVCAR-5 = test: Growth inhibition of human OVCAR5 cells at 10 uM relative to control; settings: read-out: GI; procedure, shortened: as §1
# OVCAR-4 = test: Growth inhibition of human OVCAR4 cells at 10 uM relative to control; settings: read-out: GI; procedure, shortened: as §1
# UACC-62 = test: Growth inhibition of human UACC62 cells at 10 uM relative to control; settings: read-out: GI
# Procedure, shortened: (§2)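 Single-dose screen across the 60-cell-line human tumor panel at 10 μM. Growth inhibition is reported as a percentage, taken as 100 minus the % growth relative to untreated control.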
# SK-MEL-5 = test: Growth inhibition of human SK-MEL-5 cells at 10 uM relative to control; settings: read-out: GI; procedure, shortened: as §1
# MDA-MB-435 = test: Growth inhibition of human MDA-MB-435 cells at 10 uM relative to control; settings: read-out: GI; procedure, shortened: as §1
# Malme-3M = test: Growth inhibition of human MALME-3M cells at 10 uM relative to control; settings: read-out: GI; procedure, shortened: as §1
# M14 = test: Growth inhibition of human M14 cells at 10 uM relative to control; settings: read-out: GI; procedure, shortened: as §1
# U-251 = test: Growth inhibition of human U251 cells at 10 uM relative to control; settings: read-out: GI; procedure, shortened: as §2
# SNB-19 = test: Growth inhibition of human SNB19 cells at 10 uM relative to control; settings: read-out: GI; procedure, shortened: as §2
# SNB-75 = test: Growth inhibition of human SNB75 cells at 10 uM relative to control; settings: read-out: GI; procedure, shortened: as §2
# SF-295 = test: Growth inhibition of human SF295 cells at 10 uM relative to control; settings: read-out: GI; procedure, shortened: as §1
# SF-539 = test: Growth inhibition of human SF539 cells at 10 uM relative to control; settings: read-out: GI; procedure, shortened: as §1
# KM12 = test: Growth inhibition of human KM12 cells at 10 uM relative to control; settings: read-out: GI; procedure, shortened: as §1
# HCT-116 = test: Growth inhibition of human HCT116 cells at 10 uM relative to control; settings: read-out: GI; procedure, shortened: as §1
# HCT-15 = test: Growth inhibition of human HCT15 cells at 10 uM relative to control; settings: read-out: GI; procedure, shortened: as §1
# HOP-62 = test: Growth inhibition of human HOP62 cells at 10 uM relative to control; settings: read-out: GI; procedure, shortened: as §1
# A549 = test: Growth inhibition of human A549 cells at 10 uM relative to control; settings: read-out: GI; procedure, shortened: as §1
# EKVX = test: Growth inhibition of human EKVX cells at 10 uM relative to control; settings: read-out: GI; procedure, shortened: as §1
# RPMI-8226 = test: Growth inhibition of human RPMI8226 cells at 10 uM relative to control; settings: read-out: GI; procedure, shortened: as §1
# SR = test: Growth inhibition of human SR cells at 10 uM relative to control; settings: read-out: GI; procedure, shortened: as §2
# MOLT-4 = test: Growth inhibition of human MOLT4 cells at 10 uM relative to control; settings: read-out: GI; procedure, shortened: as §1
# K562 = test: Growth inhibition of human K562 cells at 10 uM relative to control; settings: read-out: GI; procedure, shortened: as §1
# HL-60(TB) = test: Growth inhibition of human HL-60(TB) cells at 10 uM relative to control; settings: read-out: GI
# Procedure, shortened: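 Single-dose screen at 10 μM across the 60-cell-line tumour panel. Percent growth inhibition = 100 minus percent growth activity relative to untreated control.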
# Mus musculus [1] = test: Anticonvulsant activity in mouse assessed as protection against maximal electroshock-induced seizure at 1 mmol/kg, ip administered 30 min prior to maximal electroshock-challenge measured after 60 mins relative to control
# Mus musculus [2] = test: Anticonvulsant activity in mouse assessed as protection against strychnine-induced seizure at 1 mmol/kg, ip administered 30 min prior to strychnine-challenge measured after 60 mins relative to control
# Mus musculus [3] = test: Anticonvulsant activity in mouse assessed as protection against pentylenetetrazol-induced seizure at 1 mmol/kg, ip administered 30 min prior to pentylenetetrazol-challenge measured after 60 mins relative to control
# MDA-MB-468 = test: Growth inhibition of human MDA-MB-468 cells at 10 uM relative to control; settings: read-out: GI; procedure, shortened: as §1
# T47D = test: Growth inhibition of human T47D cells at 10 uM relative to control; settings: read-out: GI; procedure, shortened: as §2
# BT-549 = test: Growth inhibition of human BT549 cells at 10 uM relative to control; settings: read-out: GI; procedure, shortened: as §1
# MCF7 = test: Growth inhibition of human MCF7 cells at 10 uM relative to control; settings: read-out: GI; procedure, shortened: as §1
# PC-3 = test: Growth inhibition of human PC3 cells at 10 uM relative to control; settings: read-out: GI; procedure, shortened: as §1
# UO-31 = test: Growth inhibition of human UO31 cells at 10 uM relative to control; settings: read-out: GI; procedure, shortened: as §2
# TK-10 = test: Growth inhibition of human TK10 cells at 10 uM relative to control; settings: read-out: GI; procedure, shortened: as §2
# SN12C = test: Growth inhibition of human SN12C cells at 10 uM relative to control; settings: read-out: GI; procedure, shortened: as §2
# CAKI-1 = test: Growth inhibition of human CAKI-1 cells at 10 uM relative to control; settings: read-out: GI; procedure, shortened: as §1
# ACHN = test: Growth inhibition of human ACHN cells at 10 uM relative to control; settings: read-out: GI; procedure, shortened: as §1
# A498 = test: Growth inhibition of human A498 cells at 10 uM relative to control; settings: read-out: GI; procedure, shortened: as §1
smiles,measurement,setting,value
Cc1ccccc1-n1c(C)nc2cc(NC(=O)c3ccccc3)ccc2c1=O,inhibition of growth at 10 µM,OVCAR-8,5%
same,inhibition of growth at 10 µM,OVCAR-5,12%
same,inhibition of growth at 10 µM,OVCAR-4,17.3%
same,inhibition of growth at 10 µM,UACC-62,23%
same,inhibition of growth at 10 µM,SK-MEL-5,17%
same,inhibition of growth at 10 µM,MDA-MB-435,16.3%
same,inhibition of growth at 10 µM,Malme-3M,6%
same,inhibition of growth at 10 µM,M14,12%
same,inhibition of growth at 10 µM,U-251,9%
same,inhibition of growth at 10 µM,SNB-19,14%
same,inhibition of growth at 10 µM,SNB-75,21.2%
same,inhibition of growth at 10 µM,SF-295,29%
same,inhibition of growth at 10 µM,SF-539,10%
same,inhibition of growth at 10 µM,KM12,26.6%
same,inhibition of growth at 10 µM,HCT-116,3.2%
same,inhibition of growth at 10 µM,HCT-15,3.7%
same,inhibition of growth at 10 µM,HOP-62,5%
same,inhibition of growth at 10 µM,A549,11%
same,inhibition of growth at 10 µM,EKVX,11.1%
same,inhibition of growth at 10 µM,RPMI-8226,2%
same,inhibition of growth at 10 µM,SR,3.5%
same,inhibition of growth at 10 µM,MOLT-4,8.2%
same,inhibition of growth at 10 µM,K562,9%
same,inhibition of growth at 10 µM,HL-60(TB),6%
same,Activity,Mus musculus [1],33%
same,Activity,Mus musculus [2],0%
same,Activity,Mus musculus [3],33%
same,inhibition of growth at 10 µM,MDA-MB-468,2%
same,inhibition of growth at 10 µM,T47D,28%
same,inhibition of growth at 10 µM,BT-549,18%
same,inhibition of growth at 10 µM,MCF7,7%
same,inhibition of growth at 10 µM,PC-3,8%
same,inhibition of growth at 10 µM,UO-31,2.5%
same,inhibition of growth at 10 µM,TK-10,24%
same,inhibition of growth at 10 µM,SN12C,15%
same,inhibition of growth at 10 µM,CAKI-1,4%
same,inhibition of growth at 10 µM,ACHN,24%
same,inhibition of growth at 10 µM,A498,23%

# Reference: ChEMBL document CHEMBL1955778, “Design and synthesis of novel 7-aminoquinazoline derivatives: antitumor and anticonvulsant activities” (Bioorg Med Chem Lett, 2012)
